Data: ChEMBL document CHEMBL1134416, “Statistical molecular design, parallel synthesis, and biological evaluation of a library of thrombin inhibitors” (J Med Chem, 2001)

Assays:
[1] = Estimation of membrane permeability by migration behavior in micellar media; assay type: ADME
How it was run: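 Capillary electrophoresis in MEKC mode on untreated fused-silica capillaries (50 µm i.d., 26.5 cm effective length), 300 V/cm, capillary at 37.0 ± 0.1 °C for log k′. Micellar electrolyte: 100 mM sodium cholate in sodium phosphate buffer pH 7.4, I = 0.05. Rinses with 0.1 M NaOH, water, then electrolyte before each run. Hydrodynamic injection at 20 mbar for 5 s. Read-out: log k′.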

[2] = Estimation of membrane permeability; assay type: ADME
[3] = target: Prothrombin (Homo sapiens, UniProt P00734); test: Inhibitory activity against thrombin
[4] = target: T1, Serine protease 1 (Bos taurus, UniProt P00760); test: Inhibitory activity against bovine Trypsin
T1 sequence (P00760 whole entry): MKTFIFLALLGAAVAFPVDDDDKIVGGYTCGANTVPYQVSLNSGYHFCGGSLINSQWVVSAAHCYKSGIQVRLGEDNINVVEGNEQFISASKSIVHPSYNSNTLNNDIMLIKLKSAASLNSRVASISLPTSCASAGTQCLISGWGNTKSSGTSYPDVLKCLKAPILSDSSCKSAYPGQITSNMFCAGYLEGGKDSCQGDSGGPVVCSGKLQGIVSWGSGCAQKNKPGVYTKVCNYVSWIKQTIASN
How it was run: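 Bovine trypsin at 0.25 mg/L final in 0.05 mol/L Tris-HCl pH 8.2 (20 °C) with 20 mM CaCl₂. Inhibitor at seven assay levels of […], preincubated 5 min with enzyme at 37 °C. S-2222 chromogenic substrate at assay levels of 15, 25 and 50 µM. A405 read every 10 s for 110 s. Ki obtained by linear regression.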

Structure (SMILES) | CE logK' [1] | pKa [2] | IC50 [3] [nM] | Ki [4] [nM]
COc1c(Cl)cc(Cl)cc1S(=O)(=O)Oc1cc(C)cc(OCCc2cccc(O)c2)c1 | 1.57 | – | – | –
CCc1cc(OCCc2ccc(CN)cc2)cc(OS(=O)(=O)c2cc(C)ccc2OC)c1 | 0.87 | 9.3 | – | 6170
COc1c(Cl)cc(Cl)cc1S(=O)(=O)Oc1cccc(OCCc2ccc(C(=N)N)cc2)c1 | 0.96 | 10.5 | 56.2 | 263
CCc1cc(OCCc2ccc(C(=N)N)c(O)c2)cc(OS(=O)(=O)c2cc(Cl)cc(Cl)c2OC)c1 | 1.27 | 6.3 | – | –
O=S(=O)(Oc1cccc(OCCc2cccc(O)c2)c1)c1cccc(Cl)c1Cl | 1.41 | – | – | –
Cc1cc(OCCc2ccc(CN)c(O)c2)cc(OS(=O)(=O)c2cc(Cl)ccc2Cl)c1 | 0.98 | 8.6 | 933 | –
COc1ccc(C)cc1S(=O)(=O)Oc1cccc(OCCc2ccc(C(=N)N)c(O)c2)c1 | 1.08 | 6.2 | 575 | 28200
CCc1cc(OCCc2cccc(O)c2)cc(OS(=O)(=O)c2cc(C)ccc2OC)c1 | 1.3 | – | – | –
Cc1cc(OCCc2ccc(CN)cc2)cc(OS(=O)(=O)c2cccc(Cl)c2Cl)c1 | 0.97 | 9 | 1230 | –
CCc1cc(OCCc2ccc(CN)c(O)c2)cc(OS(=O)(=O)c2cccc(Cl)c2Cl)c1 | 1.08 | 8.3 | 11200 | –

More lines, now with the values ahead:

CE logK' [1] | pKa [2] | IC50 [3] [nM] | Ki [4] [nM] | Structure (SMILES)
1.4 | – | – | – | COc1ccc(C)cc1S(=O)(=O)Oc1cccc(OCCc2ccccc2)c1
0.85 | 8.3 | 10700 | – | NCc1ccc(CCOc2cccc(OS(=O)(=O)c3ccccc3)c2)cc1O
0.89 | 9.4 | 58900 | – | Cc1cccc(S(=O)(=O)Oc2cccc(OCCc3ccc(CN)cc3)c2)c1
1.42 | – | – | – | CCc1cc(OCCc2cccc(O)c2)cc(OS(=O)(=O)c2ccccc2)c1
0.88 | 10.9 | 25.1 | – | CCc1cc(OCCc2ccc(C(=N)N)cc2)cc(OS(=O)(=O)c2ccccc2)c1
1.85 | – | – | – | CCc1cc(OCCc2ccccc2)cc(OS(=O)(=O)c2cc(Cl)ccc2Cl)c1
1.16 | 6.3 | 135 | 32400 | Cc1cc(OCCc2ccc(C(=N)N)c(O)c2)cc(OS(=O)(=O)c2cccc(C)c2)c1
1.51 | – | – | – | Cc1cc(OCCc2ccccc2)cc(OS(=O)(=O)c2ccccc2)c1
